# Test results published in ChEMBL document CHEMBL1681680, “Synthesis of chroman aldehydes that inhibit HIV” (Bioorg Med Chem Lett, 2011).
# How the values were obtained:
# [1] = test system: Human immunodeficiency virus 1; experiment: Antiviral activity against HIV1 NL4-3 infected in human HeLa37 cells assessed as inhibition of viral infectivity after 40 hrs by single round infectivity assay; type: functional, organism-based; conditions: Human immunodeficiency virus 1, NL4-3, HeLa37, 40 h
# Method in brief: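 HIV-1 NL4-3 and compound mixed, then added to HeLa37 cells (5×10^4 cells/well) at MOI ~0.005. Infection maintained 40 h. Cells fixed in 75% acetone/25% water and immunostained with human anti-HIV antisera. HIV antigen-positive cells counted and normalized to controls at the same DMSO level (DMSO ≤0.5%). IC50 and IC90 taken from dose-response curves. Triplicates, three independent experiments.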
# [2] = Cytotoxicity against human HeLa37 cells assessed as cell viability by ATPLite assay; type: functional; conditions: for CC50: Homo sapiens, HeLa37, read-out: LC50 (the source's name)
# Method in brief: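 HeLa37 cells plated and dosed as in the infectivity assay, compounds up to 100 μg/mL, DMSO ≤0.5%. A separate DMSO dose-response (0.05–0.5%) was run, and its effect on viability was subtracted. LC50 and LC90 taken from dose-response. Triplicates, three independent experiments.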
structure (smiles),measurement,setting,value
CC(=O)c1c(O)c(C=O)c2c(c1O)CCC(C)(C)O2,IC50,[1],30.2 µM
same,IC90,[1],85 µM
same,LC90,[2],258 µM
same,CC50,[2],145 µM
CC(=O)c1c(O)c2c(c(C(C)=O)c1O)OC(C)(C)CC2,IC50,[1],> 100 µM
same,IC90,[1],> 100 µM
same,CC50,[2],> 100 µM
CC(=O)c1c(O)c(C=O)c(O)c2c1OC(C)(C)CC2,IC50,[1],39.8 µM
same,IC90,[1],85.6 µM
same,CC50,[2],> 100 µM
CC1(C)CCc2c(O)c(C=O)c(O)c(C=O)c2O1,IC50,[1],77.3 µM
same,IC90,[1],> 100 µM
same,CC50,[2],> 100 µM
COc1c(C=O)c(OC)c(C(C)=O)c2c1CCC(C)(C)O2,IC50,[1],55.3 µM
same,IC90,[1],> 100 µM
same,CC50,[2],> 100 µM
CC(=O)c1c(O)c(C=O)c2c(c1O)C=CC(C)(C)O2,IC50,[1],34.6 µM
same,IC90,[1],98.2 µM
same,CC50,[2],> 100 µM
CC1(C)CCc2c(O)c(C(=O)CC(=O)c3ccccc3)c(O)c(C=O)c2O1,IC50,[1],40.7 µM
same,IC90,[1],86.6 µM
same,CC50,[2],84.2 µM
